# Assay results taken from ChEMBL document CHEMBL1125323, “Potent V2/V1a vasopressin antagonists with C-terminal ethylenediamine-linked retro-amino acids” (J Med Chem, 1992).
# Experiments:
# Vasopressin receptor [1] = target: T1, Vasopressin receptor (Rattus norvegicus, UniProt P48974+P30560+Q00788); test: Antivasopressor potency in terms of negative logarithm of the effective doses divided by the estimated volume of distribution; format: functional
# Procedure, shortened: (§1)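 Rats anesthetized with urethane, pretreated with phenoxybenzamine; blood pressure responses recorded. USP posterior pituitary reference standard as agonist, given intravenously with antagonist. ED (nmol/kg) is the antagonist dose at which 2x units of agonist match the response to x units without antagonist, log-interpolated from doses above and below. In vivo pA2 uses assumed distribution volume 67 mL/kg.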
# Vasopressin receptor [2] = target: T1, Vasopressin receptor; test: Antiantidiuretic potency in terms of negative logarithm of the effective doses divided by the estimated volume of distribution; format: functional, Urine
# Procedure, shortened: (§2)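 Water-loaded rats under ethanol anesthesia; urine flow followed. USP posterior pituitary reference standard as agonist, all injections intravenous. Effective dose (nmol/kg) is the antagonist dose reducing the response to 2x units of agonist to that of x units alone, interpolated on a log scale between bracketing doses. pA2 = negative log of ED divided by assumed distribution volume 67 mL/kg.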
# [3] = target: T2, Vasopressin receptor (Rattus norvegicus) (UniProt P48974+P30560+Q00788); test: Antivasopressor potency in terms of blood pressure response in rats anesthetized with urethane and pretreated with phenoxybenzamine; format: functional; procedure, shortened: as §1
# [4] = target: T2, Vasopressin receptor (Rattus norvegicus); test: Antiantidiuretic potency in terms of measuring changes in urine flow in water-loaded rats under ethanol anesthesia; format: functional; procedure, shortened: as §2
Structure (SMILES),pA2 (Vasopressin receptor [1]),pA2 (Vasopressin receptor [2]),ED [3] [nM/kg],ED [4] [nM/kg]
CCOc1ccc(C[C@H]2NC(=O)CC3(CCCCC3)SSC[C@@H](C(=O)NCCNC(=O)CN)NC(=O)[C@H](CC(N)=O)NC(=O)[C@H](C(C)C)NC(=O)[C@H](Cc3ccccc3)NC2=O)cc1,7.61,6.59,,
CCOc1ccc(C[C@H]2NC(=O)CC3(CCCCC3)SSC[C@@H](C(=O)N[C@@H](CCCN=C(N)N)C(=O)NCC(N)=O)NC(=O)[C@H](CC(N)=O)NC(=O)[C@H](C(C)C)NC(=O)[C@H](Cc3ccccc3)NC2=O)cc1,8.09,7.82,,
CC[C@@H](C)[C@H]1NC(=O)CC2(CCCCC2)SSC[C@@H](C(=O)NCCNC(=O)[C@@H](N)CCCN=C(N)N)NC(=O)[C@H](CC(N)=O)NC(=O)[C@H](C(C)C)NC(=O)[C@H](Cc2ccccc2)NC1=O,6.16,5.8,,
CCOc1ccc(C[C@H]2NC(=O)CC3(CCCCC3)SSC[C@@H](C(=O)N3CCC[C@H]3C(=O)N[C@@H](CCCN=C(N)N)C(=O)NCCNC(=O)[C@@H](N)CCCN=C(N)N)NC(=O)[C@H](CC(N)=O)NC(=O)[C@H]([C@@H](C)CC)NC(=O)[C@H](Cc3ccccc3)NC2=O)cc1,8.27,8.1,,
CCOc1ccc(C[C@H]2NC(=O)CC3(CCCCC3)SSC[C@H](C(=O)NCCNC(=O)[C@@H](N)CCCN=C(N)N)NC(=O)[C@@H](CC(N)=O)NC(=O)[C@H](C(C)C)NC(=O)[C@@H](Cc3ccccc3)NC2=O)cc1,,,0.47,0.83
CCOc1ccc(C[C@H]2NC(=O)CC3(CCCCC3)SSC[C@H](C(=O)NCCNC(=O)[C@@H](N)CCCN)NC(=O)[C@@H](CC(N)=O)NC(=O)[C@H](C(C)C)NC(=O)[C@@H](Cc3ccccc3)NC2=O)cc1,,,0.59,4
CCOc1ccc(C[C@H]2NC(=O)CC3(CCCCC3)SSC[C@H](C(=O)N3CCCC3C(=O)N[C@@H](CCCN=C(N)N)C(=O)NCCNC(=O)[C@H](N)CCCN=C(N)N)NC(=O)[C@@H](CC(N)=O)NC(=O)[C@H]([C@H](C)CC)NC(=O)[C@@H](Cc3ccccc3)NC2=O)cc1 (some centres not stated),,,0.36,0.57
CCOc1ccc(C[C@H]2NC(=O)CC3(CCCCC3)SSC[C@@H](C(=O)N3CCC[C@H]3C(=O)NCCNC(=O)[C@H](N)CCCCN)NC(=O)[C@H](CC(N)=O)NC(=O)[C@H](C(C)C)NC(=O)[C@H](Cc3ccccc3)NC2=O)cc1,8.08,7.78,,
CCOc1ccc(C[C@H]2NC(=O)CC3(CCCCC3)SSC[C@H](C(=O)NCCNC(=O)[C@H](N)CCCN)NC(=O)[C@@H](CC(N)=O)NC(=O)[C@H](C(C)C)NC(=O)[C@@H](Cc3ccccc3)NC2=O)cc1,,,1.06,1.9
CCOc1ccc(C[C@H]2NC(=O)CC3(CCCCC3)SSC[C@H](C(=O)N3CCCC3C(=O)NCCNC(=O)[C@@H](N)CCCN=C(N)N)NC(=O)[C@@H](CC(N)=O)NC(=O)[C@H](C(C)C)NC(=O)[C@@H](Cc3ccccc3)NC2=O)cc1 (some centres not stated),,,0.48,0.81
CCOc1ccc(C[C@@H]2NC(=O)CC3(CCCCC3)SSC[C@@H](C(=O)NCCNC(=O)[C@@H](N)CCCN=C(N)N)NC(=O)[C@H](CC(N)=O)NC(=O)[C@H](C(C)C)NC(=O)[C@H](Cc3ccccc3)NC2=O)cc1,7.97,6.39,,
CCOc1ccc(C[C@@H]2NC(=O)CC3(CCCCC3)SSC[C@H](C(=O)NCCNC(=O)C(N)CCCN=C(N)N)NC(=O)[C@@H](CC(N)=O)NC(=O)[C@H](C(C)C)NC(=O)[C@@H](Cc3ccccc3)NC2=O)cc1 (some centres not stated),,,0.76,27
CC[C@H](C)[C@H]1NC(=O)CC2(CCCCC2)SSC[C@H](C(=O)NCCNC(=O)C(N)CCCN=C(N)N)NC(=O)[C@@H](CC(N)=O)NC(=O)[C@H](C(C)C)NC(=O)[C@@H](Cc2ccccc2)NC1=O (some centres not stated),,,47,100
CCOc1ccc(C[C@H]2NC(=O)CC3(CCCCC3)SSC[C@H](C(=O)NCCNC(=O)[C@H](N)CCCCN)NC(=O)[C@@H](CC(N)=O)NC(=O)[C@H](C(C)C)NC(=O)[C@@H](Cc3ccccc3)NC2=O)cc1,,,0.82,1.2
CCOc1ccc(C[C@H]2NC(=O)CC3(CCCCC3)SSC[C@H](C(=O)N[C@H](CCCN=C(N)N)C(=O)NCC(N)=O)NC(=O)[C@@H](CC(N)=O)NC(=O)[C@H](C(C)C)NC(=O)[C@@H](Cc3ccccc3)NC2=O)cc1,,,0.56,1.1
CC(C)[C@@H]1NC(=O)[C@@H](Cc2ccccc2)NC(=O)[C@@H](Cc2ccccc2)NC(=O)CC2(CCCCC2)SSC[C@H](C(=O)NCCNC(=O)C(N)CCCN=C(N)N)NC(=O)[C@@H](CC(N)=O)NC1=O (some centres not stated),,,1.7,8.4
CCOc1ccc(C[C@H]2NC(=O)CC3(CCCCC3)SSC[C@H](C(=O)NCCN)NC(=O)[C@@H](CC(N)=O)NC(=O)[C@H](C(C)C)NC(=O)[C@@H](Cc3ccccc3)NC2=O)cc1,,,0.47,5.7
CCOc1ccc(C[C@H]2NC(=O)CC3(CCCCC3)SSC[C@H](C(=O)NCCNC(=O)C(N)CCCN=C(N)N)NC(=O)[C@@H](CC(N)=O)NC(=O)[C@H](C(C)C)NC(=O)[C@@H](Cc3ccccc3)NC2=O)cc1 (some centres not stated),,,0.75,2.1
CCOc1ccc(C[C@H]2NC(=O)CC3(CCCCC3)SSC[C@H](C(=O)NCCNC(=O)CN)NC(=O)[C@@H](CC(N)=O)NC(=O)[C@H](C(C)C)NC(=O)[C@@H](Cc3ccccc3)NC2=O)cc1,,,1.66,18
CCOc1ccc(C[C@H]2NC(=O)CC3(CCCCC3)SSC[C@H](C(=O)N3CCCC3C(=O)NCCNC(=O)[C@@H](N)CCCN)NC(=O)[C@@H](CC(N)=O)NC(=O)[C@H](C(C)C)NC(=O)[C@@H](Cc3ccccc3)NC2=O)cc1 (some centres not stated),,,0.95,0.82
CC(C)C[C@H]1NC(=O)CC2(CCCCC2)SSC[C@H](C(=O)NCCNC(=O)C(N)CCCN=C(N)N)NC(=O)[C@@H](CC(N)=O)NC(=O)[C@H](C(C)C)NC(=O)[C@@H](Cc2ccccc2)NC1=O (some centres not stated),,,58,> 234
CCOc1ccc(C[C@H]2NC(=O)CC3(CCCCC3)SSC[C@H](C(=O)N[C@H](CCCN=C(N)N)C(=O)NCC(=O)NCCNC(=O)[C@H](N)CCCN=C(N)N)NC(=O)[C@@H](CC(N)=O)NC(=O)[C@H](C(C)C)NC(=O)[C@@H](Cc3ccccc3)NC2=O)cc1,,,0.73,0.91
CCOc1ccc(C[C@H]2NC(=O)CC3(CCCCC3)SSC[C@H](C(=O)N3CCCC3C(=O)NCCNC(=O)[C@@H](N)CCCCN)NC(=O)[C@@H](CC(N)=O)NC(=O)[C@H](C(C)C)NC(=O)[C@@H](Cc3ccccc3)NC2=O)cc1 (some centres not stated),,,0.57,1.2
CCOc1ccc(C[C@H]2NC(=O)CC3(CCCCC3)SSC[C@H](C(=O)N3CCCC3C(=O)N[C@H](CCCN=C(N)N)C(=O)NCCNC(=O)[C@H](N)CCCN=C(N)N)NC(=O)[C@@H](CC(N)=O)NC(=O)[C@H](C(C)C)NC(=O)[C@@H](Cc3ccccc3)NC2=O)cc1 (some centres not stated),,,0.51,1.4
CCOc1ccc(C[C@H]2NC(=O)CC3(CCCCC3)SSC[C@H](C(=O)N[C@H](CCCN=C(N)N)C(=O)NCC(=O)NCCN)NC(=O)[C@@H](CC(N)=O)NC(=O)[C@H](C(C)C)NC(=O)[C@@H](Cc3ccccc3)NC2=O)cc1,,,0.59,0.65
CCOc1ccc(C[C@H]2NC(=O)CC3(CCCCC3)SSC[C@H](C(=O)NCCNC(=O)[C@@H](CCCN=C(N)N)NC(=O)[C@H](N)CCCN=C(N)N)NC(=O)[C@@H](CC(N)=O)NC(=O)[C@H](C(C)C)NC(=O)[C@@H](Cc3ccccc3)NC2=O)cc1,,,0.86,1.8
